Reference: article PMC2934894 (Biochemical pharmacology, 2010)
Like-named read-outs stand apart in the source and are kept apart here.

Experiments:
ERα + ERβ = assay: HEK293 ERE-luciferase reporter assay, ERα + ERβ; type: cell-based
Procedure, shortened: (§1)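 HEK293 cells were batch-transfected per well with 2.5 ng of each ER (ERα alone or ERα + ERβ) plus 50 ng tk-ERE-luc. After 48 h expression, cells were exposed to ligands for 24 h and lysed. Firefly luciferase luminescence was measured and normalized to β-galactosidase luminescence in the same well.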

ERα/β heterodimer = ERα/β heterodimer (Homo sapiens, UniProt P03372+Q92731); assay: BRET assay, ERα/β heterodimerization in transfected HEK293 cells; type: cell-based; details: 1 hour
ERα/β heterodimer, sequence (Q92731 whole entry, one chain of several, the tested form may be a part): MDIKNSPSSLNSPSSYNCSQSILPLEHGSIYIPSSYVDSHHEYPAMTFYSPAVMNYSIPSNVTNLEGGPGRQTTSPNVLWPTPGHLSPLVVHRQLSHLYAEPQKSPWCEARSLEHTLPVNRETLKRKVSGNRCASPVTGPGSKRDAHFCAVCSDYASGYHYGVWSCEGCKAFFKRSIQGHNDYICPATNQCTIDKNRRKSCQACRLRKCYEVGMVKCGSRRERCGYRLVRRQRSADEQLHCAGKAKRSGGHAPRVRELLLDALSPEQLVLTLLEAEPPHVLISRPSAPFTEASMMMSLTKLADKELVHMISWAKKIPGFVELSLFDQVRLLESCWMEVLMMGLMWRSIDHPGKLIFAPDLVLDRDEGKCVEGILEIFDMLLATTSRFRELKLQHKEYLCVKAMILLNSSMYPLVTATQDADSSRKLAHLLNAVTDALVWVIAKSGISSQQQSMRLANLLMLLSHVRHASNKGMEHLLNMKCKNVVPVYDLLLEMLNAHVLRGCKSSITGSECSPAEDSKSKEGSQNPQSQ
Procedure, shortened: (§2)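 HEK293 cells batch-transfected in phenol red free DMEM + 5% SFS with fusion pairs: ERα-RLuc + ERα-YFP (α/α), RLuc-ERβ + YFP-ERβ (β/β) or ERα-RLuc + YFP-ERβ (α/β). RLuc-only cells were included for the correction factor. After 24 h, cells were trypsinized and replated at 10,000/well in PBS. Compound was applied for 1 h, then coelenterazine h was added. Emission was read at 470/530 nm; BRET ratio; triplicates; E2 positive, DMSO negative control.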

ERα/α homodimer = target: T1, ERα/α homodimer (Homo sapiens, UniProt P03372); assay: BRET assay, ERα/α homodimerization in transfected HEK293 cells; type: cell-based; details: 100 μM purified compound
T1 sequence (P03372 1-595) 1: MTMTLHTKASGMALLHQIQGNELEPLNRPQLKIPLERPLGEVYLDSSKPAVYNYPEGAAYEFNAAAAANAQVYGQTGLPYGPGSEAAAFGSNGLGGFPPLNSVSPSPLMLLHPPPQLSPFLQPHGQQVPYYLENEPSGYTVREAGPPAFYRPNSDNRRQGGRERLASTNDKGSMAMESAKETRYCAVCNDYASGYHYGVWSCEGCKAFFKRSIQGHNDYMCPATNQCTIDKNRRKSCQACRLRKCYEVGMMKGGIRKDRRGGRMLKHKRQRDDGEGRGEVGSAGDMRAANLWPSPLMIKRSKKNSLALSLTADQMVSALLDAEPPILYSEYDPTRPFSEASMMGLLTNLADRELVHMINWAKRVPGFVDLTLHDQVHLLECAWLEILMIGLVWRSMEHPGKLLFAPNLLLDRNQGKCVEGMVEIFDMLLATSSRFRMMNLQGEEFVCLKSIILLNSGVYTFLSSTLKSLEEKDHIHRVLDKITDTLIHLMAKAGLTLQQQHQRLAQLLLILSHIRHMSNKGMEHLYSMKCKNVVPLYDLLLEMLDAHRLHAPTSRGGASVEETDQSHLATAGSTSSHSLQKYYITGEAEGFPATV
T1 sequence (P03372 1-595) 2: T1 sequence (P03372 1-595) 1
Procedure, shortened: as §2

ERβ/β homodimer = ERβ/β homodimer (Homo sapiens, UniProt Q92731); assay: BRET assay, ERβ/β homodimerization in transfected HEK293 cells; type: cell-based; details: 100 μM purified compound
ERβ/β homodimer, sequence (Q92731 whole entry): as the sequence (Q92731 whole entry, one chain of several, the tested form may be a part) above
ERβ/β homodimer, sequence (Q92731 whole entry): as the sequence (Q92731 whole entry, one chain of several, the tested form may be a part) above
Procedure, shortened: as §2

ERα [1] = target: T2, ERα (Homo sapiens, UniProt P03372); assay: HEK293 ERE-luciferase reporter assay, ERα alone; type: cell-based; details: HEK293, 24 hours with ligand, 10 μM and 100 μM
Procedure, shortened: as §1

ERβ [2] = target: T3, ERβ (Homo sapiens, UniProt Q92731); assay: HEK293 ERE-luciferase reporter assay, ERβ alone; type: cell-based; details: HEK293, 24 hours with ligand, 10 μM and 100 μM
T3 sequence (Q92731 whole entry): as the sequence (Q92731 whole entry, one chain of several, the tested form may be a part) above

HC11 cells [3] = assay: MTT assay for cellular metabolic activity, HC11; type: cell-based, mouse; details: inhibition retained in the presence of ICI 182,780
PC3 cells [4] = assay: MTT assay for cellular metabolic activity, PC3; type: cell-based, human; details: inhibition retained in the presence of ICI 182,780
ERα [5] = target: T2, ERα; assay: Fluorescence Polarization Competition Binding Assay, ERα; details: read-out: Ki for binding to ERα; correlated from IC50, FP competition
Procedure, shortened: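 Competitive fluorescence polarization used purified ERα from a commercial kit. Compound was tenfold serially diluted in screening buffer (down to 10 pM final), DMSO below 1%. It was mixed with ERα (15 nM final) and Fluormone tracer (1 nM final). Incubation was 2 h in the dark at room temperature, then polarization was read in glass tubes.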

ERβ [6] = target: T3, ERβ; assay: Fluorescence Polarization Competition Binding Assay, ERβ
HC11 cells [7] = details: HC11, 10 μM synthetic compound, vs DMSO, p= 0.06
PC3 cells [8] = details: vs DMSO

Compound | effect on actinopolymorphol A-dependent reporter activity (ERα + ERβ; in the presence of ERα + ERβ, HEK293 ERE-luciferase) | induction for ERα/β heterodimers (BRET ratio) (ERα/β heterodimer; 10 μM purified compound) [fold] | increase in ERα/β heterodimerization (BRET ratio) (ERα/β heterodimer; 100 μM purified compound) [fold] | induction of ERα/α homodimer (BRET ratio) (ERα/α homodimer) | induction of ERβ/β homodimer (BRET ratio) (ERβ/β homodimer) | transcriptional activity of ERα alone (ERE-luciferase) (ERα [1]) | transcriptional activity of ERβ alone (ERE-luciferase) (ERβ [2]) | transcriptional activity of ERα + ERβ (ERE-luciferase) (ERα + ERβ; HEK293, 24 hours with ligand, 10 μM and 100 μM) | cell proliferation (MTT metabolic activity) (HC11 cells [3]) | cell proliferation (MTT metabolic activity) (PC3 cells [4]) | Ki (ERα [5]) [µM] | binding affinity for ERβ over ERα (ERβ [6]; FP competition binding, ERβ vs ERα) [fold] | Ki (ERβ [6]; read-out: Ki for binding to ERβ, correlated from IC50, FP competition) [µM] | cell number (HC11 cells [7]) | cell number (PC3 cells [8]; PC3, 10 μM synthetic compound, p= 0.03) | cell number (PC3 cells [8]; PC3, 100 μM synthetic compound, p=0.002)
C[C@]12CC[C@@H]3c4ccc(O)cc4C[C@@H](CCCCCCCCC[S+]([O-])CCCC(F)(F)C(F)(F)F)[C@H]3[C@@H]1CC[C@@H]2O (stereo partly shown) [ICI 182,780, reference compound] | completely abrogated |  |  |  |  |  |  |  |  |  |  |  |  |  |  | 
actinopolymorphol A |  | 3 | 5 | less than 1.5 fold | less than 1.5 fold | not able to activate | found to activate | found to activate | inhibited | inhibited | 6.2 | ~2 | 4.3 | statistically non-significant decrease | statistically significant decreases | statistically significant decreases
